An excerpt weighted towards active compounds, which were near 1.8% of everything screened.
LEDGF integ inh: blocks HIV-1 LEDGF/p75-dependent DNA integration. AID 743269. TR-FRET IN-LEDGF/p75 DNA integration, Eu/Cy5. 0.64% of 370,000 active. inhibition, % at 3.7 µM;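 active = inhibition above the screen-wide mean plus 3 SD, cut at about 13% in these data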;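 also: signal is the Cy5 over europium emission ratio at 671 and 618 nm; 0% = plate median of compound wells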
TDP2 absorb: blocks human TDP2 phosphodiesterase activity | inhibition, % at 12.8 µM | recombinant TDP2, T5PNP hydrolysis, p-nitrophenol absorbance 415 nm | AID 720702 | 0.34% of 370,000 active | O95551;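 active = inhibition above the mean of all tested compounds plus 3 SD, set per campaign, cut at about 25% in these data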;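 also: 0% = DMSO with enzyme and 100% = buffer with substrate but no TDP2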
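Test system: human TDP2 enzyme; Input: 120 nM TDP2 per well; Buffer or medium: Mg2+-containing Tris-HCl buffer, pH 7.5; Reagent: 5 mM T5PNP; Dosing: 12.8 µM single point, 1% DMSO; Incubation: reaction 2 h, 37 °C; Detection: p-Nitrophenol epi absorbance; Read-out: % inhibition relative to enzyme-containing and enzyme-free wells; Replicates: single well per compound.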
MBD2 inh: blocks human MBD2 binding to methylated DNA. Q9UBB5. AID 686964. TR-FRET, MBD2 binding to methylated oligonucleotide. inhibition, % at 4.4 µM. 0.31% of 370,000 active; in the data active = inhibition above about 13%
NSD2 inh: inhibitors of human histone methyltransferase NSD2; O96028; NSD2 peptide methylation, AlphaScreen, 120 min; inhibition, % at 12.5 µM; 0.54% of 310,000 active; in the data active = inhibition above about 50%
Target sequence (O96028 whole entry, looked up): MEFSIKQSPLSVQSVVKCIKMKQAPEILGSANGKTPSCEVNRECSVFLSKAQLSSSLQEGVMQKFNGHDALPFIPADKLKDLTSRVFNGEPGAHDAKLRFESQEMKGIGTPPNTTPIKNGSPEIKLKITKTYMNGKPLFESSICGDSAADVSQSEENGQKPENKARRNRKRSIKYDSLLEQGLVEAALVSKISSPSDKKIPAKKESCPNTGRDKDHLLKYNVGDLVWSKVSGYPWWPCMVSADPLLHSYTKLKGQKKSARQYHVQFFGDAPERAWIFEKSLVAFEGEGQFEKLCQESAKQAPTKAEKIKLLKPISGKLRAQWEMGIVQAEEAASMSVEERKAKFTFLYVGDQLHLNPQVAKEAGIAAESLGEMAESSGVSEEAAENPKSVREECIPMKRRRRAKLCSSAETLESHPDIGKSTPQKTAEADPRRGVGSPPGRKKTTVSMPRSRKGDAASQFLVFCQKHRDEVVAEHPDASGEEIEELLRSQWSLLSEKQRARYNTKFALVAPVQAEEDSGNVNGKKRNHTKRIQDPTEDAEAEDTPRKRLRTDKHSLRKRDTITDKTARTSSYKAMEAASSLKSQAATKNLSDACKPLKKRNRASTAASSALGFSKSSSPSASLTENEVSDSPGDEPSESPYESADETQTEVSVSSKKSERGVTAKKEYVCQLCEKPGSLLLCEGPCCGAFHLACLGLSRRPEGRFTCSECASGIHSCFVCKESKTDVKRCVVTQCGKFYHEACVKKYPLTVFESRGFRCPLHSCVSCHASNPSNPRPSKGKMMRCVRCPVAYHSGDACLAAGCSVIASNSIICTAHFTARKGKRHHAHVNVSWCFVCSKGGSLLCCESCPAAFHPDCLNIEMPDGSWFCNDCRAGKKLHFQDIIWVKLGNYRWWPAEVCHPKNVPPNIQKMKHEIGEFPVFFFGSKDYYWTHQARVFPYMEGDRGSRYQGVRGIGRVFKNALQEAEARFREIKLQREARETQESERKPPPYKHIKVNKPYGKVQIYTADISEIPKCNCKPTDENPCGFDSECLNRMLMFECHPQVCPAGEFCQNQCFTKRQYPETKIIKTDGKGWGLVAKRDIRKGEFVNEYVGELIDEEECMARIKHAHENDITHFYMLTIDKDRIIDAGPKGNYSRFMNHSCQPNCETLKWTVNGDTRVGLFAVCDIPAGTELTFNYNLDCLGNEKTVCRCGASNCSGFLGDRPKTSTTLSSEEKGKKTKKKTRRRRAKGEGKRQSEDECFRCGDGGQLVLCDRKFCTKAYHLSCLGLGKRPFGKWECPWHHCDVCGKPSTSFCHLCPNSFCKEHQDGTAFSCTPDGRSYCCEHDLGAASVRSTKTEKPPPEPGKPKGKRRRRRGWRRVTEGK
Casp6 inh: blocks human caspase-6 cleavage activity. P55212. purified caspase-6, Z-VEID-R110 cleavage fluorescence. inhibition, % at 12.5 µM. 0.53% of 350,000 active;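 active = mean inhibition across replicates at least about 35%, with every replicate also reaching that limit, limit read from the data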;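 also: 0% = median of neutral control wells and 100% = no fluorescence left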
UHRF1 binding: UHRF1 methyl-DNA binding inhibition; 0.75% of 370,000 active; UHRF1 binding to methylated oligo, TR-FRET; inhibition, % at 4.4 µM; Q96T88; in the data active = inhibition above about 21%;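 also: UHRF1 SRA domain binding a hemimethylated CpG hairpin DNA probe; 0% = median of test compound wells and 100% = reference inhibitor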
TDP2 confirm: confirmation of human TDP2 inhibitors. inhibition, % at 12.8 µM. shares compounds with TDP2 absorb. 22% of 1,100 active. recombinant human TDP2, absorbance read-out; in the data active = inhibition above about 25%;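 also: 0% = vehicle with enzyme and 100% = no enzyme buffer only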
Active calls of the source: *; nt = no result given.

SMILES | LEDGF integ inh | TDP2 absorb | MBD2 inh | NSD2 inh | Casp6 inh | UHRF1 binding | TDP2 confirm
CC(C)CC(=O)N1CCN(Cc2ccc(Cl)cc2)CC1 | 1 | 26* | -2 | 2 | 0 | -2 | 1
CCOc1ccc2nc(SCC(=O)NC(=O)NCc3ccco3)sc2c1 | 1 | -10 | 5 | -1 | nt | 1 | nt
CN(C)c1ccc(CNC(=O)CN(C)S(=O)(=O)c2ccc3c(c2)c(=O)n(C)c(=O)n3C)cc1 | -4 | 1 | 2 | 4 | -3 | 0 | nt
O=C(Nc1ccc2c(c1)OCO2)N[C@@H]1CC[C@H](CCNC(=O)C2CCCCC2)O[C@H]1CO | nt | nt | nt | nt | -1 | nt | nt
O=C(Nc1c(-c2ccccc2)[nH][nH]c1=O)c1cccc(C(F)(F)F)c1 | 4 | 26* | -1 | nt | 2 | 2 | 14
CCOc1cccc(OCCCCn2cnc3ccccc3c2=O)c1 | -5 | 25* | 1 | -3 | 1 | 0 | 0
CCOC(=O)C1=C(C)N[C@@]2(O)c3ccccc3C(=O)[C@@]12O | 2 | 36* | -2 | 6 | nt | -6 | 29*
O=C(COC(=O)c1ccc([N+](=O)[O-])s1)NCc1ccc(F)cc1 | 7 | 59* | 2 | 0 | nt | 14 | 23
CCCC(=O)Nc1cc(OC)c(NC(=S)Nc2ccc(CC)cc2)cc1OC | 4 | 26* | -7 | 8 | 1 | -2 | 4
CO[C@H]1CC[C@@H]2CCN(C)C(=O)[C@@H](C)[C@@H](OC)CN(C)C(=O)c3cccc(C#N)c3OC[C@@H]1O2 | nt | nt | nt | nt | -2 | nt | nt
O=C(NC1Cc2ccccc2C1)[C@@H]1[C@@H](CO)[C@@H]2Cn3c(ccc(C4=CCCCC4)c3=O)[C@H]1N2CC1CC1 | nt | nt | nt | nt | 2 | nt | nt
Cc1[nH][nH]c(=O)c1C(c1ccc([N+](=O)[O-])cc1)c1c(C)[nH][nH]c1=O | 3 | 31* | -4 | 19 | 2 | 9 | 12
COc1ccccc1C(=O)COC(=O)C(CCSC)NC(=O)COc1ccccc1 (stereo not drawn) | 0 | 25* | -6 | 0 | 2 | -4 | 1
CC1CCN(C2(O)C(=O)Nc3ccc([N+](=O)[O-])cc32)CC1 (stereo not drawn) | 2 | -12 | -1 | 2 | nt | 1 | nt
Cc1ccc(-n2nc3c(c2NC(=O)C(C)(C)C)CSC3)c(C)c1 | -2 | -8 | -1 | -1 | nt | 2 | nt
CCOC(=O)N1CCN(C2=C(NS(=O)(=O)c3ccc(C)cc3)C(=O)c3ccccc3C2=O)CC1 | 15* | 42* | -17 | 64* | nt | -6 | 32*
CC(Oc1ccc2c(c1)c1ccnc3c4ccccc4c(=O)n2c13)C(=O)NCCN1CCOCC1 (stereo not drawn) | 0 | 6 | 8 | nt | nt | 15 | nt
O=C(Nc1c(-c2ccccc2)[nH][nH]c1=O)c1ccccc1 | 8 | 35* | -4 | nt | 3 | 4 | 9
COCCN1C=C2C(=O)C(C)(OC(=O)C3CCCC3)C(=O)C(c3ccccc3)=C2C=C1CCCC(=O)OC (stereo not drawn) | 0 | 30* | 2 | nt | 2 | -1 | 22
CC(C(=O)NC1C=CS(=O)(=O)C1)N1C(=O)/C(=C/c2cccc(Cl)c2)SC1=S (stereo not drawn) | 1 | 27* | 2 | 2 | 21 | -8 | -9
C/C(=N\Nc1ccc(Cl)c(C(=O)O)c1)c1cccs1 | 3 | -23 | 2 | 11 | 4 | 17 | nt
CS(=O)(=O)N1N=C(c2ccco2)CC1c1ccccc1 (stereo not drawn) | 0 | -2 | -5 | -2 | 2 | -2 | nt
O=C(C[C@@H]1C=C[C@H](NS(=O)(=O)c2ccc(F)cc2)[C@@H](CO)O1)NC1CCC1 | nt | nt | nt | nt | 1 | nt | nt
C[C@@H]1CN([C@@H](C)CO)C(=O)c2cc(C3=CCCC3)cnc2O[C@H]1CN(C)C(=O)Cc1ccncc1 | nt | nt | nt | nt | 2 | nt | nt
COc1ccccc1C(=O)N1C[C@@H]2[C@H](c3ccccc31)[C@@H](CO)N2C(=O)Nc1ccccc1 | nt | nt | nt | nt | -1 | nt | nt
SMILES | LEDGF integ inh | TDP2 absorb | MBD2 inh | NSD2 inh | Casp6 inh | UHRF1 binding | TDP2 confirm
O=C(c1cccnc1)N1CC(=O)N2[C@H](C1)[C@@H](c1ccc(C#CCC3CCCC3)cc1)[C@@H]2CO | nt | nt | nt | nt | 0 | nt | nt
c1cncc(CSc2nnc3ccc(-c4ccco4)nn23)c1 | 2 | 28* | -2 | -2 | 0 | -1 | -5
CCOC(=O)c1sc(NC(=O)CNCc2cccnc2)c(C(=O)OCC)c1C | 1 | 1 | -4 | 1 | -1 | 0 | nt
CCCNC(=O)N1CC(=O)N2[C@H](CO)[C@@H](c3ccc(C#Cc4ccc(F)cc4)cc3)[C@@H]2C1 | nt | nt | nt | nt | 0 | nt | nt
COc1ccccc1/C=C/c1nc(S(=O)(=O)c2ccccc2)c(N2CCC(C(N)=O)CC2)o1 | 4 | 26* | -7 | -21 | -3 | -1 | -11
C=CCOC(=O)[C@H]1[C@@H]2C(=O)O[C@@H](c3ccccc3)[C@@H](c3ccccc3)N2[C@@H](c2ccc(OCCOC(=O)[C@H]3C[C@H]4C(=O)N[C@@H](Cc5ccccc5)C(=O)N4[C@H]3c3ccc(O)cc3)cc2)[C@]12C(=O)Nc1ccc(I)cc12 | nt | nt | nt | nt | 1 | nt | nt
CN1c2ccccc2C(C)(C)C12C=Nc1c(ccc3ccccc13)O2 (stereo not drawn) | 4 | 33* | -2 | -1 | nt | 8 | 5
Cc1ccc(S(=O)(=O)Nc2ccccc2C=Nc2cccc(C)c2C)cc1 | 11 | 4 | -3 | -2 | 3 | -2 | nt
COC(=O)/C=C1/SC(=NC(=O)c2ccc(Cl)cc2)NC1=O | 0 | 25* | 2 | nt | 0 | 7 | 2
CCc1ccc2cc(F)cc(F)c2n1 | -3 | 45* | -1 | nt | -1 | 1 | -9
COc1ccc(-c2ccnc3nc(-n4cccc4)nn23)cc1 | 3 | 0 | -3 | 1 | nt | -1 | nt
COc1ccc(-c2cc3c(=O)n(CC(=O)NCCCN4CCC(Cc5ccccc5)CC4)ncn3n2)cc1 | -2 | 9 | 2 | -4 | -2 | -1 | nt
CCOc1ccc(NC(=O)CN(C)C(=O)c2ccccc2OCc2cccc(C)c2)cc1OCC | 4 | 0 | 0 | 2 | -119 | 3 | nt
COCN(C#N)c1nc(OC)nc(OC)n1 | 1 | 2 | 3 | -2 | 3 | 3 | nt
NS(=O)(=O)c1ccc(NC(=O)/C=C/c2ccco2)cc1 | 4 | 32* | 4 | 19 | 54* | 6 | 6
Cc1nn(C(C)C(=O)NCc2ccco2)c(=O)c2nn(-c3ccccc3)c(C)c12 (stereo not drawn) | -4 | 28* | 1 | 1 | -1 | 2 | 5
CC(=O)N1C[C@H]2CON(C)[C@H]2C[C@H]1c1ccccc1Br | 4 | 0 | 0 | nt | 1 | -2 | nt
Cc1cc(C(F)(F)F)nn1CC(=O)NCc1ccco1 | 4 | 31* | 0 | 8 | 13 | 3 | 4

Screens from PubChem.
